According to ChEMBL document CHEMBL1127509, “Antitumor agents. 152. In vitro inhibitory activity of etoposide derivative NPF against human tumor cell lines and a study of its conformation by X-ray crystallography, molecular modeling, and NMR spectroscopy” (1994):

What was measured:
Tumor Cell line [1] = assay: Tested for in vitro inhibitory activity against drug concentration causing 50% cell death inhibition in 56 human tumor cell lines derived from colon cancer in test 4; log10 LC50; assay type: functional; conditions: read-out: Log LC50 (the source's name) (converted)
Outline: (§1)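 NCI 56-line human tumour panel screen. Cells were seeded in 96-well plates on day 0, mostly at 20 000 cells/well, and preincubated 24 h without drug. Drug was then added at five 10-fold dilutions for a further 48 h. Cells were fixed in situ and stained with SRB, and bound dye was read spectrophotometrically. GI50, TGI (0% growth) and LC50 (−50% growth) were taken versus control. Values are mean-graph midpoints (log10) per test.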

Tumor Cell line [2] = assay: Tested for in vitro inhibitory activity against drug concentration causing 50% cell death inhibition in 56 human tumor cell lines derived from leukemia in test 1; log10 LC50; assay type: functional; conditions: read-out: Log LC50 (the source's name) (converted); outline: as §1
Tumor Cell line [3] = assay: Tested for in vitro inhibitory activity against drug concentration causing 50% cell death inhibition in 56 human tumor cell lines derived from leukemia in test 9; log10 LC50; assay type: functional; conditions: read-out: Log LC50 (the source's name) (converted); outline: as §1
Tumor Cell line [4] = assay: Tested for in vitro inhibitory activity against drug concentration causing 50% cell death inhibition in 56 human tumor cell lines derived from small cell lung cancer in test 3; log10 LC50; assay type: functional; conditions: read-out: Log LC50 (the source's name) (converted); outline: as §1
Tumor Cell line [5] = assay: Tested for in vitro inhibitory activity against drug concentration causing 50% cell death inhibition in 56 human tumor cell lines derived from CNS cancer in test 5; log10 LC50; assay type: functional; conditions: read-out: Log LC50 (the source's name) (converted); outline: as §1
Tumor Cell line [6] = assay: Tested for in vitro inhibitory activity against drug concentration causing 50% cell death inhibition in 56 human tumor cell lines derived from Non small cell lung cancer in test 2; log10 LC50; assay type: functional; conditions: read-out: Log LC50 (the source's name) (converted); outline: as §1
Tumor Cell line [7] = assay: Tested for in vitro inhibitory activity against drug concentration causing 50% cell death inhibition in 56 human tumor cell lines derived from Ovarian cancer in test 7; log10 LC50; assay type: functional; conditions: read-out: Log LC50 (the source's name) (converted); outline: as §1
Tumor Cell line [8] = assay: Tested for in vitro inhibitory activity against drug concentration causing 50% cell death inhibition in 56 human tumor cell lines derived from Renal cancer in test 8; log10 LC50; assay type: functional; conditions: read-out: Log LC50 (the source's name) (converted); outline: as §1
Tumor Cell line [9] = assay: Tested for in vitro inhibitory activity against drug concentration causing 50% cell growth inhibition in 56 human tumor cell lines derived from Ovarian cancer in test 7; log10 GI50; assay type: functional; outline: as §1
Tumor Cell line [10] = assay: Tested for in vitro inhibitory activity against drug concentration causing 50% cell growth inhibition in 56 human tumor cell lines derived from colon cancer in test 4; log10 GI50; assay type: functional; outline: as §1
Tumor Cell line [11] = assay: Tested for in vitro inhibitory activity against drug concentration causing 50% cell growth inhibition in 56 human tumor cell lines derived from leukemia in test 1; log10 GI50; assay type: functional; outline: as §1
Tumor Cell line [12] = assay: Tested for in vitro inhibitory activity against drug concentration causing 50% cell growth inhibition in 56 human tumor cell lines derived from renal cancer in test 8; log10 GI50; assay type: functional; outline: as §1
Tumor Cell line [13] = assay: Tested for in vitro inhibitory activity against drug concentration causing 50% cell death inhibition in 56 human tumor cell lines derived from Melanoma in test 6; log10 LC50; assay type: functional; conditions: read-out: Log LC50 (the source's name) (converted); outline: as §1
Tumor Cell line [14] = assay: Tested for in vitro inhibitory activity against drug concentration causing total cell growth inhibition in 56 human tumor cell lines derived from CNS cancer in test 5; log10 TGI50; assay type: functional; conditions: read-out: Log TGI (converted); outline: as §1
Tumor Cell line [15] = assay: Tested for in vitro inhibitory activity against drug concentration causing total cell growth inhibition in 56 human tumor cell lines derived from Melanoma in test 6; log10 TGI50; assay type: functional; conditions: read-out: Log TGI (converted); outline: as §1
Tumor Cell line [16] = assay: Tested for in vitro inhibitory activity against drug concentration causing total cell growth inhibition in 56 human tumor cell lines derived from Non small cell lung cancer in test 2; log10 TGI50; assay type: functional; conditions: read-out: Log TGI (converted); outline: as §1
Tumor Cell line [17] = assay: Tested for in vitro inhibitory activity against drug concentration causing total cell growth inhibition in 56 human tumor cell lines derived from Renal cancer in test 8; log10 TGI50; assay type: functional; conditions: read-out: Log TGI (converted); outline: as §1
Tumor Cell line [18] = assay: Tested for in vitro inhibitory activity against drug concentration causing total cell growth inhibition in 56 human tumor cell lines derived from leukemia in test 1; log10 TGI50; assay type: functional; conditions: read-out: Log TGI (converted); outline: as §1
Tumor Cell line [19] = assay: Tested for in vitro inhibitory activity against drug concentration causing total cell growth inhibition in 56 human tumor cell lines derived from ovarian cancer in test 7; log10 TGI50; assay type: functional; conditions: read-out: Log TGI (converted); outline: as §1
Tumor Cell line [20] = assay: Tested for in vitro inhibitory activity against drug concentration causing total cell growth inhibition in 56 human tumor cell lines derived from small-cell-lung cancer in test 3; log10 TGI50; assay type: functional; conditions: read-out: Log TGI (converted); outline: as §1
Tumor Cell line [21] = assay: Tested for in vitro inhibitory activity against drug concentration causing 50% cell growth inhibition in 56 human tumor cell lines derived from CNS cancer in test 5; log10 GI50; assay type: functional; outline: as §1
Tumor Cell line [22] = assay: Tested for in vitro inhibitory activity against drug concentration causing 50% cell growth inhibition in 56 human tumor cell lines derived from Melanoma in test 6; log10 GI50; assay type: functional; outline: as §1
Homo sapiens = species: Homo sapiens; assay: Tested for in vitro inhibitory activity against drug concentration causing 50% cell growth inhibition in 56 human tumor cell lines derived from Non-small-cell lung cancer in test 2; log10 GI50; assay type: functional; outline: as §1
Tumor Cell line [23] = assay: Tested for in vitro inhibitory activity against drug concentration causing total cell growth inhibition in 56 human tumor cell lines derived from leukemia in test 9; log10 TGI50; assay type: functional; conditions: read-out: Log TGI (converted); outline: as §1
Tumor Cell line [24] = assay: Tested for in vitro inhibitory activity against drug concentration causing 50% cell growth inhibition in 56 human tumor cell lines derived from small-cell-lung cancer in test 3; log10 GI50; assay type: functional; outline: as §1
Tumor Cell line [25] = assay: Tested for in vitro inhibitory activity against drug concentration causing 50% cell growth inhibition in 56 human tumor cell lines derived from leukemia in test 9; log10 GI50; assay type: functional; outline: as §1
Tumor Cell line [26] = assay: Tested for in vitro inhibitory activity against drug concentration causing total cell growth inhibition in 56 human tumor cell lines derived from colon cancer in test 4; assay type: functional; conditions: read-out: Log TGI (converted); outline: as §1
Tumor Cell line [27] = assay: Tested for in vitro inhibitory activity against drug concentration causing 50% cell growth inhibition in 56 human tumor cell lines derived from leukemia; log10 GI50; assay type: functional
Outline: (§2)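 NCI screen: cells plated on day 0 (mostly 20 000 cells/well) and preincubated drug-free for 24 h. Drug then added at five 10-fold dilutions for 48 h. Cells were fixed in situ, stained with sulforhodamine B, and the solubilized bound dye read spectrophotometrically. GI50, the concentration giving 50% growth inhibition versus control, was taken from dose-response curves.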

P388 = assay: Tested for in vitro inhibitory activity against drug concentration causing 50% cell growth inhibition in P388/ADR cell lines; log10 GI50; assay type: functional, Homo sapiens; conditions: Mus musculus; outline: as §2

COc1cc([C@@H]2c3cc4c(cc3[C@@H](Nc3ccc(F)cc3)[C@H]3COC(=O)[C@H]23)OCO4)cc(OC)c1O
CC50 (Tumor Cell line [1]): 1000 nM | CC50 (Tumor Cell line [2]): 61700 nM | CC50 (Tumor Cell line [3]): 61700 nM | CC50 (Tumor Cell line [4]): 61700 nM | CC50 (Tumor Cell line [5]): 63100 nM | CC50 (Tumor Cell line [6]): 66100 nM | CC50 (Tumor Cell line [7]): 79400 nM | CC50 (Tumor Cell line [8]): 1000 nM | GI50 (Tumor Cell line [9]): 871 nM | GI50 (Tumor Cell line [10]): 708 nM | GI50 (Tumor Cell line [11]): 1100 nM | GI50 (Tumor Cell line [12]): 646 nM | CC50 (Tumor Cell line [13]): 1000 nM | TGI (Tumor Cell line [14]): 11000 nM | TGI (Tumor Cell line [15]): 977 nM | TGI (Tumor Cell line [16]): 12300 nM | TGI (Tumor Cell line [17]): 977 nM | TGI (Tumor Cell line [18]): 9770 nM | TGI (Tumor Cell line [19]): 12000 nM | TGI (Tumor Cell line [20]): 9550 nM | GI50 (Tumor Cell line [21]): 1350 nM | GI50 (Tumor Cell line [22]): 661 nM | GI50 (Homo sapiens): 813 nM | TGI (Tumor Cell line [23]): 8710 nM | GI50 (Tumor Cell line [24]): 1410 nM | GI50 (Tumor Cell line [25]): 813 nM | TGI (Tumor Cell line [26]): 1000 nM

COc1cc([C@@H]2c3cc4c(cc3[C@@H](O[C@@H]3O[C@@H]5CO[C@@H](C)O[C@H]5[C@H](O)[C@H]3O)[C@H]3COC(=O)[C@H]23)OCO4)cc(OC)c1O [ETOPOSIDE]
GI50 (Tumor Cell line [27]): 83200 nM | GI50 (P388): 63100 nM
